Cl transport mod: modulates chloride dependent transport by human KCC2; Q9H2X9; KCC2 cells, thallium flux FluoZin-2 fluorescence; B-score of Tl+ flux slope (higher = more flux/activation; lower = inhibition) at 10 µM; actives 2.2% (n = 190,000);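 active = thallium flux slope and its plate-corrected score both differing from the plate sample mean at a set confidence after two filtering rounds, in either direction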;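 note: slope of fluorescence scaled to starting intensity during 10 to 20 s after thallium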
RGS4 pot: potentiators or activators of RGS4; HEK293 M3R/inducible RGS4, carbachol calcium flux Fluo4; stronger effect = lower value; B-score at 10 µM; actives 0.92% (n = 310,000); AID 463111;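 active = B-score of the integrated calcium signal more than 4 SD below the library mean, with starting fluorescence not abnormally high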;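 note: negative B-score means reduced calcium response which marks RGS4 activation or potentiation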
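Assay system: Inducible-RGS4 HEK293 cells carrying M3 receptor | Schedule: Compound preincubation 20 min at room temperature before agonist | Signal: Kinetic calcium fluorescence imaging with Fluo4-AM dye, 2 µM | Read-out basis: B score from integrated fluorescence ratio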
MrgX1 agonist: agonists of human MrgX1 receptor. Q96LB2. MrgX1-HEK293 cells, Fluo-4 calcium fluorescence, agonist mode; stronger effect = higher value. B-score at 10 µM. actives 0.44% (n = 310,000). AID 588627;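 active = calcium response B-score plate-corrected fluorescence ratio at least 3 library SD, with starting fluorescence B-score inside 5 SD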
Target sequence (Q96LB2 whole entry, looked up): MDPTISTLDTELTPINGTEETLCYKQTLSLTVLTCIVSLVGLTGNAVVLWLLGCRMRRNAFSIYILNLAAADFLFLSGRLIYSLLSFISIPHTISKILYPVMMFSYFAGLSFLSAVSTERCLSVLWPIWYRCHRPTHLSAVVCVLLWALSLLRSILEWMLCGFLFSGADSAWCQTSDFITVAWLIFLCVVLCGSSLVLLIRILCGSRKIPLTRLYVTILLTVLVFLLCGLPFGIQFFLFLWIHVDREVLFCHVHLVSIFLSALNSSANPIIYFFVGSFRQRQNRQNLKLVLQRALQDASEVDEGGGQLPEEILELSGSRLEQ
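Material: MrgX1-expressing HEK293 cells / Dosing: compound as first of three additions / Incubation: overnight seeding, then 1 h dark dye loading / Signal: Fluo-4 NW calcium fluorescence / Evaluation: B-scored fluorescence response ratio / Benchmarks: positive and negative control wells on each plate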
MrgX1 antagonist: blocks BAM8-22 activation of human MrgX1 receptor; MRGX1-HEK293 calcium flux, Fluo-4, BAM8-22 antagonism; stronger effect = lower value; actives 1.3% (n = 310,000); B-score at 10 µM; Q96LB2;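 active = calcium-response B-score plate-corrected more than 3 library SD below zero, starting fluorescence within 5 deviations, no agonist response on first addition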;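 note: peak minus trough fluorescence over baseline after final BAM8-22 challenge near maximal dose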
MrgX1 allo act: human MrgX1 positive allosteric modulation, primary screen | B-score at 10 µM | Q96LB2 | actives 0.63% (n = 310,000) | AID 588675 | MrgX1-HEK293, Fluo-4 calcium flux, FDSS; stronger effect = higher value;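 active = plate-corrected calcium response at least 3 library SD above typical, normal starting fluorescence, not activating the receptor alone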;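 note: compound read alongside a low EC10 to EC30 dose of BAM8-22 agonist; peak minus trough fluorescence over baseline measured at the second addition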
RGS4 inh: inhibitors of human RGS4. P49798. HEK293 M3R/RGS4 inducible, Fluo-4 calcium flux; stronger effect = higher value; triggered by carbachol at its EC20. B-score at 10 µM. actives 0.45% (n = 310,000). AID 463165;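 active = B-score, a plate-corrected calcium signal, over three deviations above library mean, with baseline fluorescence within five deviations of library mean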;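 note: RGS4 expression induced by doxycycline in cells with stable M3 receptor; B-score is computed from the integrated fluorescence ratio over baseline after carbachol; higher B-score means a larger calcium signal and so more RGS4 inhibition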
Target sequence (P49798 whole entry, looked up): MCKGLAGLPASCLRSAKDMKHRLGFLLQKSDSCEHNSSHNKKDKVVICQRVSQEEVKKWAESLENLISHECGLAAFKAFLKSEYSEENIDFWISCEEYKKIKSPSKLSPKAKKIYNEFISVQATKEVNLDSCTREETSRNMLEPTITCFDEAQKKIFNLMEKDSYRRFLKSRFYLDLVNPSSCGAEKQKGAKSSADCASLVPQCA
KCC2 secondary: confirmation of human KCC2 transport modulators; actives 15% (n = 3,700); shares compounds with Cl transport mod; HEK293-KCC2, thallium flux, FluoZin2 fluorescence; stronger effect = higher value; normalised thallium flux (F/F0 slope) at 10 µM;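 active = thallium flux slope above the same plate's solvent-only control mean plus 3 SD; inconclusive = the two replicate wells disagree; inactive = no significant difference from solvent-only control wells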
KCC2 bumet counter: thallium flux persisting under bumetanide in KCC2 cells, counter-screen secondary assay | shares compounds with Cl transport mod | HEK293-KCC2 + bumetanide/ouabain, thallium flux FluoZin2; stronger effect = higher value | normalized thallium flux at 10 µM | actives 49% (n = 3,700) | AID 1714;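 active = thallium entry rate above the same plate's blocked-transporter control wells by more than 3 SD; inconclusive = the two repeat wells disagree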;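 note: raw slope of fluorescence over initial fluorescence between 10 and 20 s after thallium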
KCC2 sec2: KCC2 (human) modulation, second secondary assay. shares compounds with Cl transport mod. HEK293-KCC2, thallium flux FluoZin2 fluorescence; actives lie on both sides; F/F0 rise rate, 10–20 s post-thallium. normalized thallium flux at 10 µM. actives 23% (n = 3,700). AID 1715;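 active = thallium flux slope more than 3 SD above or below the plate's solvent-only control mean, mostly below; inconclusive = the two repeat wells disagreed; inactive = no significant shift from solvent-only controls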;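 note: raw slope with 0.1% DMSO as baseline and bumetanide as block control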
HEK293 Tl flux: counter-screen for KCC2 modulators: effect in parental HEK293 cells | actives 46% (n = 3,700) | AID 1716 | shares compounds with Cl transport mod | thallium flux FluoZin2, ouabain; baseline-ratio fluorescence slope, 10–20 s after thallium | thallium flux rate (normalised fluorescence) at 10 µM;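 active = thallium flux rate significantly above the same plate's solvent-only control wells, beyond their mean plus 3 SD; inconclusive = the two replicate wells gave conflicting results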
KCC2 retest ouab: KCC2 (human) modulation, ouabain retest; shares compounds with Cl transport mod; HEK293-KCC2, thallium flux FluoZin2 fluorescence; bidirectional: low = inhibitor, high = activator; raw Tl+ flux slope (below DMSO = inhibition, above = activation) at 10 µM; actives 48% (n = 3,700); AID 1717;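 active = thallium flux slope beyond 3 SD from same-plate DMSO control mean in most replicates, usually higher, sometimes lower; inconclusive = repeat tests gave conflicting results; inactive = no significant difference from controls in most replicates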;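 note: slope of initial-normalized fluorescence between seconds 10 and 20 after thallium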
HEK counter2: counter-screen for KCC2 modulators: effect in parental HEK293 cells; AID 1718; thallium flux FluoZin-2 fluorescence slope; shares compounds with Cl transport mod; thallium flux slope at 10 µM; actives 33% (n = 3,700);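 active = thallium flux slope above the same plate's solvent-control mean plus 3 SD in both duplicate wells; inconclusive = duplicate wells that disagreed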;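 note: run without ouabain in cells lacking the KCC2 cotransporter; slope of fluorescence scaled to its starting value between 10 and 20 s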
* hit, by the source's call; i = inactive; ? = inconclusive; / = no result shown. Most compounds without a hit are left out; they make up all but 4.7% or so of the library.

SMILES | Cl transport mod | RGS4 pot | MrgX1 agonist | MrgX1 antagonist | MrgX1 allo act | RGS4 inh | KCC2 secondary | KCC2 bumet counter | KCC2 sec2 | HEK293 Tl flux | KCC2 retest ouab | HEK counter2
CCNC(=S)N1CCc2ccccc2C1 | -0.31 | i | i | i | i | i | / | / | / | / | / | /
CCn1cnc2scc(-c3ccccc3)c2c1=O | -0.76 | i | i | i | i | i | / | / | / | / | / | /
O=C1NN(c2ccccc2)C(=O)/C1=C/c1coc2ccccc2c1=O | -2.8 | i | i | i | i | i | / | / | / | / | / | /
O=C(Cn1nnnc1CN1CCOCC1)N1CCC(c2cccc(Cl)c2)C1 (configuration not stated) | / | i | i | i | i | i | / | / | / | / | / | /
CC1=CC(C)(C)N2C(=O)C3(C(C#N)=C(N)OC4=C3C(=O)CCC4)c3c(C)c(C)cc1c32 (configuration not stated) | -0.014 | i | i | i | i | i | / | / | / | / | / | /
CCOc1ccccc1NC(=O)CN(c1ccc(Cl)cc1)S(C)(=O)=O | / | i | i | i | i | i | / | / | / | / | / | /
Fc1ccc(-c2csc(=S)[nH]2)cc1 | 83* | i | i | i | i | i | 0.039* | 0.11* | 0.047* | 0.075* | 0.087* | 0.025*
CCOC(=O)Oc1ccc2oc(C)c(C(=O)OCCOC)c2c1 | 0.099 | i | i | i | i | i | / | / | / | / | / | /
CC(C)(C)NC(=O)C(=O)NNC(=O)C12CC3CC(CC(C3)C1)C2 | 5.9* | i | i | i | i | i | ? | 0.045* | 0.036* | 0.029* | 0.038* | 0.023*
O=C(NC(=S)Nc1ccc2c(c1)OCCO2)c1ccco1 | 100* | i | i | i | i | i | 0.023* | 0.1* | 0.04 | 0.083* | 0.07* | 0.042*
Fc1ccccc1-n1cc(-c2ccccc2)[nH]c1=S | 70* | i | i | i | i | i | 0.019* | 0.12* | ? | 0.046* | 0.08* | 0.02*
CCCCCCSc1cc(-c2nc3cc(C)ccn3c2NCCCC)ccc1OC | / | i | i | i | i | i | / | / | / | / | / | /
CCOC(=O)Cc1csc(NC(=S)NC(=O)c2cc(OC)cc(OC)c2)n1 | 26* | i | i | i | i | i | 0.015* | 0.034* | 0.03 | 0.023* | 0.065* | 0.012*
CC1(C)Cc2cccc(OCC(=O)Nc3ccccc3N3CCOCC3)c2O1 | / | i | i | i | i | i | / | / | / | / | / | /
COc1cccc(NC(=O)CCCCCn2nnc3ccccc3c2=O)c1 | / | i | i | i | i | i | / | / | / | / | / | /
Cc1ccc(S(=O)(=O)N(C)c2ccc(C(=O)N3CCc4ccccc4C3)cc2)cc1 | -4.8* | i | i | i | i | i | 0.014 | 0.0039 | 0.024* | ? | 0.013* | 0.0095
COc1ccc(C)cc1NC(=O)CN(C)S(=O)(=O)c1cnc[nH]1 | / | i | i | i | i | i | 0.01 | 0.0072 | 0.035 | 0.0077 | 0.023 | ?
O=C(COc1ccccc1)Nc1nnc(-c2ccc(Cl)s2)o1 | / | i | i | i | i | i | 0.014* | 0.022* | 0.031 | 0.012* | 0.025 | 0.012*
COc1cccc(C2=NOC(C(=O)N3CCN(Cc4ccccc4)CC3)C2)c1OC (configuration not stated) | -4* | i | i | i | i | i | 0.0065 | 0.0057 | 0.029 | 0.0062 | 0.016* | ?
Cc1c(C=N)c(O)n(C)c(=O)c1C#N | 0.0017 | i | i | i | i | i | / | / | / | / | / | /
COc1ccc(C2C(C(N)=O)=C(C)Nc3nc(-c4ccccc4)nn32)cc1OC (configuration not stated) | 5.5* | i | i | i | i | i | 0.0069 | ? | 0.029 | 0.0082 | 0.019 | ?
NS(=O)(=O)c1cc(C(=O)O)cc(N2CCCC2)c1Oc1ccccc1 | / | / | i | i | i | / | / | / | / | / | / | /
Cc1ccc(-c2csc3nc(SCC(N)=O)n(Cc4ccccc4)c(=O)c23)cc1 | 6.7* | i | i | i | i | i | 0.011 | 0.021* | 0.033 | 0.028* | 0.026* | 0.012
O=C(/C=C/c1ccc(F)cc1)NC(=S)N1CCN(c2ccccn2)CC1 | 21* | i | i | i | i | i | 0.0076 | 0.019* | 0.031 | 0.013* | ? | 0.013*
COc1cc(NC(=O)c2ccc(F)cc2)c(OC)cc1Cl | 0.55 | i | i | i | i | i | / | / | / | / | / | /
COc1ccc(NC(=O)CSc2nnc(CNc3ccc(F)cc3)o2)c(OC)c1 | -4.1* | i | i | i | i | i | 0.0073 | 0.0056 | 0.033 | 0.0071 | ? | 0.011
Cc1ccc(C(=O)N/C(=C\c2ccccc2)C(=O)OCc2ccccc2)cc1 | -1.8 | i | i | i | i | i | / | / | / | / | / | /
COc1ccccc1CN1CC(C(=O)NCCN2CCOC2=O)CCC1=O (configuration not stated) | / | i | i | i | i | i | / | / | / | / | / | /
COc1ccc(CN2CCC(C(=O)c3ccc(Cl)cc3)CC2)cc1 | / | i | i | i | i | i | / | / | / | / | / | /

Screening results (PubChem BioAssay)
